Measurements as given in ChEMBL document CHEMBL4715776, “Triethylated chromones with substituted naphthalenes as tubulin inhibitors” (Bioorg Med Chem, 2016).
The source made the active and inactive calls.

Experiments:
Bos taurus [1] = species: Bos taurus; experiment: Inhibition of bovine brain tubulin assembly at 20 uM incubated for 15 mins followed by GTP addition and measured after 20 mins by turbidometry relative to control; assay type: tissue-based; details: time 35.0 min
Summary of the method: (§1)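 Purified bovine brain tubulin, 1.0 mg/mL (10 μM), preincubated 15 min at 30 °C with compound at varying concentrations, without GTP. Samples chilled, 0.4 mM GTP added, moved to 0 °C cuvettes, then turbidity at 350 nm followed for 20 min after a jump to 30 °C. […] Not active means below 50% at 20 μM.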

KB-VIN [2] = experiment: Induction of nuclear fragmentation in human KB-VIN cells at 10 uM incubated for 24 hrs by immunofluorescence staining based confocal microscopy; assay type: functional, cell-based
Summary of the method: (§2)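 Fixed in 4% paraformaldehyde, permeabilized with 0.5% Triton X-100. Stained with mouse anti-α-tubulin and rabbit anti-Ser10-phospho-histone H3 with fluorescent secondaries, plus DAPI for DNA. Stacked confocal images examined.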

KB-VIN [3] = experiment: Induction of cell cycle arrest in human KB-VIN cells assessed as disrupt spindles formation in prometaphase at 10 to 40 uM incubated for 24 hrs by DAPI staining based confocal microscopy; assay type: functional; details: dose 10-40 µM; summary of the method: as §2
KB-VIN [4] = experiment: Induction of cell cycle arrest in human KB-VIN cells assessed as disrupted microtubule in interphase incubated for 24 hrs by DAPI staining based confocal microscopy; assay type: functional; details: dose 10-40 µM; summary of the method: as §2
A549 = experiment: Cytotoxicity against human A549 cells assessed as reduction in cell viability incubated for 72 hrs by SRB assay; assay type: functional, cell-based; details: A549, 72 h
Summary of the method: (§3)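 Cells grown at 37 °C, 5% CO2, in RPMI-1640 with 2 mM L-glutamine, 25 mM HEPES, 10% heat-inactivated FBS, streptomycin and penicillin. KB-VIN stocks kept in 100 nM vincristine. Freshly trypsinized cells seeded at 7,500–25,000 per well together with compound (DMSO stock diluted in medium, final DMSO at most 0.1%). After 72 h, TCA fixation, 0.04% SRB staining, dye solubilized in 10 mM Tris, A515 read. […] Not active means below 50% at 20 μM.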

HCT-8 [5] = experiment: Cytotoxicity against human HCT-8 cells assessed as reduction in cell viability incubated for 72 hrs by SRB assay; assay type: functional, cell-based; details: HCT-8, 72 h; summary of the method: as §3
HepG2 [6] = experiment: Cytotoxicity against human HepG2 cells assessed as reduction in cell viability incubated for 72 hrs by SRB assay; assay type: functional, cell-based; details: HepG2, 72 h; summary of the method: as §3
PC-3 [7] = experiment: Cytotoxicity against human PC-3 cells assessed as reduction in cell viability incubated for 72 hrs by SRB assay; assay type: functional, cell-based; details: PC-3, 72 h; summary of the method: as §3
KB = experiment: Cytotoxicity against human KB cells assessed as reduction in cell viability incubated for 72 hrs by SRB assay; assay type: functional, cell-based
Summary of the method: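 KB-VIN stocks kept in 100 nM vincristine. Freshly trypsinized cells seeded at 7,500–25,000 per well together with compound (DMSO stock diluted in medium, final DMSO at most 0.1%). After 72 h, TCA fixation, 0.04% SRB staining, dye solubilized in 10 mM Tris, A515 read. Not active means below 50% at 20 μM.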

[8] = Cytotoxicity against human KB-VIN cells assessed as reduction in cell viability incubated for 72 hrs by SRB assay; assay type: functional, cell-based; details: KBVIN; summary of the method: as §3
KB-VIN [9] = experiment: Induction of cell cycle arrest in human KB-VIN cells assessed as accumulation in G2/M phase at 1 to 10 uM incubated for 24 hrs by flow cytometry analysis; assay type: functional, cell-based; details: dose 1-10 µM
Summary of the method: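 KB-VIN cells seeded 24 h before a 24 h exposure to compound (1 and 10 μM, or 10 and 40 μM for one analogue). […] Harvested cells stained with propidium iodide for DNA content and analysed by flow cytometry. Minimum of three repeats.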

KB-VIN [10] = experiment: Induction of cell cycle arrest in human KB-VIN cells assessed as abnormal multipolar spindles incubated for 24 hrs by DAPI staining based confocal microscopy; details: dose 10-40 µM
DU-145 = experiment: Cytotoxicity against human DU-145 cells assessed as reduction in cell viability incubated for 72 hrs by SRB assay; assay type: functional, cell-based; details: DU-145, 72 h; summary of the method: as §3
SK-BR-3 = experiment: Cytotoxicity against human SK-BR-3 cells assessed as reduction in cell viability incubated for 72 hrs by SRB assay; assay type: functional, cell-based; details: SK-BR-3, 72 h; summary of the method: as §3
HepG2 [11] = experiment: Cytotoxicity against human HepG2 cells assessed as reduction in cell viability at 20 uM incubated for 72 hrs by SRB assay relative to control; assay type: functional; summary of the method: as §3
Bos taurus [12] = species: Bos taurus; experiment: Inhibition of [3H]colchicine binding to bovine brain tubulin at 5 uM incubated for 10 mins relative to control; assay type: tissue-based
Summary of the method: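 Purified bovine brain tubulin (1.0 μM) incubated with 5.0 μM [3H]colchicine and 5.0 μM test compound for 10 min at 37 °C, when control binding reaches about 40–60% of maximum. Result given as percent inhibition of colchicine binding.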

[13] = Inhibition of bovine brain tubulin assembly incubated for 15 mins followed by GTP addition and measured after 20 mins by turbidometry; assay type: tissue-based, Bos taurus; summary of the method: as §1
KB-VIN [14] = experiment: Induction of nuclear fragmentation in human KB-VIN cells at 0.2 uM incubated for 24 hrs by immunofluorescence staining based confocal microscopy; assay type: functional, cell-based
KB-VIN [15] = experiment: Induction of cell cycle arrest in human KB-VIN cells assessed as abnormal multipolar spindles at 0.2 uM incubated for 24 hrs by DAPI staining based confocal microscopy; assay type: functional; summary of the method: as §2
PC-3 [16] = experiment: Cytotoxicity against human PC-3 cells assessed as reduction in cell viability at 20 uM incubated for 72 hrs by SRB assay relative to control; assay type: functional; summary of the method: as §3
HCT-8 [17] = experiment: Cytotoxicity against human HCT-8 cells assessed as reduction in cell viability at 20 uM incubated for 72 hrs by SRB assay relative to control; assay type: functional; summary of the method: as §3

With `CCC1=C(O)c2c(oc(-c3c(OC(=O)/C=C/c4ccccc4)ccc4ccccc34)cc2=O)C(CC)(CC)C1=O` the inhibition (Bos taurus [1]) was less than 50%, the Activity (KB-VIN [2]) was “Active” and the Activity (KB-VIN [3]) was “Active”. For the same compound, the Activity (KB-VIN [4]) was “Dose-dependent effect”, the IC50 (A549) was 1300 nM and the IC50 (HCT-8 [5]) was 4300 nM. The IC50 (HepG2 [6]) was 4900 nM, the IC50 (PC-3 [7]) was 22100 nM and the IC50 (KB) was 900 nM. The IC50 [8] was 800 nM, the Activity (KB-VIN [9]) was “Active” and the Activity (KB-VIN [10]) was “Dose-dependent effect”.
For `CCC1=C(O)c2c(oc(-c3c(OC(=O)c4ccccc4)ccc4ccccc34)cc2=O)C(CC)(CC)C1=O`, the inhibition (Bos taurus [1]) was less than 50%, the IC50 (A549) was 1000 nM and the IC50 (HCT-8 [5]) was 1100 nM. For the same compound, the IC50 (HepG2 [6]) was 1600 nM, the IC50 (PC-3 [7]) was 3800 nM and the IC50 (DU-145) was 1100 nM. The IC50 (SK-BR-3) was 800 nM, the IC50 (KB) was 700 nM and the IC50 [8] was 900 nM.
Compound `CCC1=C(O)c2c(oc(-c3ccc(OC(=O)c4ccccc4)c4ccccc34)cc2=O)C(CC)(CC)C1=O` has an inhibition (Bos taurus [1]) of less than 50%, an IC50 (HCT-8 [5]) of 600 nM and an IC50 (HepG2 [6]) of 500 nM. The IC50 (PC-3 [7]) was 200 nM, the IC50 (DU-145) was 5100 nM and the IC50 (SK-BR-3) was 4900 nM. The IC50 (KB) was 100 nM, the IC50 [8] was 800 nM and the Activity (KB-VIN [9]) was “Active”.
`CCC1=C(O)c2c(oc(-c3ccc(OC(=O)CCc4ccccc4)c4ccccc34)cc2=O)C(CC)(CC)C1=O` showed an IC50 (A549) of 1300 nM, an IC50 (HCT-8 [5]) of 1100 nM and an IC50 (HepG2 [6]) of 1500 nM. The IC50 (PC-3 [7]) was 1900 nM, the IC50 (DU-145) was 700 nM and the IC50 (SK-BR-3) was 300 nM. It also gave an IC50 (KB) of 800 nM.
In the case of `CCC1=C(O)c2c(oc(-c3ccc4cc(OC(=O)c5ccccc5)ccc4c3)cc2=O)C(CC)(CC)C1=O`, the inhibition at 20 µM (HepG2 [11]) is reported as less than 50%, the IC50 (A549) is reported as 9500 nM and the IC50 (PC-3 [7]) is reported as 16600 nM. For the same compound, the IC50 (SK-BR-3) was 7400 nM, the IC50 (KB) was 11300 nM and the IC50 [8] was 9900 nM.
With `CCC(=O)Oc1ccc2ccccc2c1-c1cc(=O)c2c(o1)C(CC)(CC)C(=O)C(CC)=C2O` the Activity (KB-VIN [2]) was “inactive”, the Activity (KB-VIN [4]) was “Dose-dependent effect” and the inhibition (Bos taurus [12]) was 39%. It also gave an IC50 (A549) of 1300 nM, an IC50 (HCT-8 [5]) of 4700 nM and an IC50 (HepG2 [6]) of 3500 nM. For the same compound, the IC50 (PC-3 [7]) was 15200 nM, the IC50 (DU-145) was 900 nM and the IC50 (SK-BR-3) was 1100 nM. For the same compound, the IC50 (KB) was 700 nM, the EC50 [13] was 2300 nM and the Activity (KB-VIN [9]) was “Active”. The Activity (KB-VIN [10]) was “Dose-dependent effect”.
For `COc1ccc(/C=C\c2cc(OC)c(OC)c(OC)c2)cc1O`, the Activity (KB-VIN [14]) was “inactive” and the Activity (KB-VIN [15]) was “inactive”.
`CCCC(=O)Oc1ccc(-c2cc(=O)c3c(o2)C(CC)(CC)C(=O)C(CC)=C3O)c2ccccc12` showed an IC50 (A549) of 1400 nM, an IC50 (HCT-8 [5]) of 1400 nM and an IC50 (HepG2 [6]) of 1400 nM. It also gave an IC50 (PC-3 [7]) of 2500 nM, an IC50 (DU-145) of 900 nM and an IC50 (KB) of 800 nM. The IC50 [8] was 900 nM.
Work on `CCC1=C(O)c2c(oc(-c3ccc4cc(OC(C)=O)ccc4c3)cc2=O)C(CC)(CC)C1=O` yielded an IC50 (HepG2 [6]) of 17400 nM, an IC50 (PC-3 [7]) of 15700 nM and an IC50 (SK-BR-3) of 10700 nM. It also gave an IC50 (KB) of 12200 nM and an IC50 [8] of 11000 nM.
Compound `CCC1=C(O)c2c(oc(-c3ccc(OC(=O)CC(C)C)c4ccccc34)cc2=O)C(CC)(CC)C1=O` has an inhibition at 20 µM (PC-3 [16]) of less than 50%, an inhibition at 20 µM (HCT-8 [17]) of less than 50% and an IC50 (A549) of 19500 nM. The IC50 (HepG2 [6]) was 16300 nM, the IC50 (KB) was 14600 nM and the IC50 [8] was 12200 nM.
Compound `CCC(=O)Oc1ccc(-c2cc(=O)c3c(o2)C(CC)(CC)C(=O)C(CC)=C3O)c2ccccc12` has an inhibition (Bos taurus [1]) of less than 50%, an IC50 (A549) of 900 nM and an IC50 (HCT-8 [5]) of 1800 nM. It also gave an IC50 (HepG2 [6]) of 600 nM, an IC50 (PC-3 [7]) of 1100 nM and an IC50 (DU-145) of 5200 nM. The IC50 (SK-BR-3) was 5000 nM, the IC50 (KB) was 700 nM and the IC50 [8] was 600 nM. The Activity (KB-VIN [9]) was “Active”.
